Measurements of several laboratories.
BRAF: Serine/threonine-protein kinase B-raf (BRAF, Homo sapiens, UniProt P15056)
BRAF V600E: Serine/threonine-protein kinase B-raf (BRAF, Homo sapiens, UniProt P15056, V600E)

The remaining binding of `CN(C)c1nccc(-c2cnn3ncccc23)n1` is reported as 74% (BRAF; binding; 1 µM).
With `FC(F)(F)Oc1cccc(-c2cnc3ccc(-c4ccncc4)nn23)c1` the remaining binding was 32% (BRAF; cell-free assay, competition with immobilised ligand; 5 µM).
The remaining binding of `COc1ncc2cc3ccccc3nc2c1C#N` is reported as 100% (BRAF V600E; cell-free assay, competition with immobilised ligand; 5 µM).
The remaining binding of `Nc1ncc2c(n1)-c1c([nH]c3ccc(C#CC4CC4)cc13)CCCC2` is reported as 100% (BRAF; binding, competition with immobilised ligand; 1 µM).
`CS(=O)(=O)N1CCCC(NC(=O)[C@H](CCC2CCCCC2)NC(=O)c2ccc(CNc3ncnc4c3nnn4-c3ccccc3)cc2)C1` (stereo partly shown) gave a remaining binding of 81% (BRAF; cell-free assay, competition with immobilised ligand; 0.1 µM).
`CN1CCN(c2ccc(Nc3nccc(-c4cccc([N+](=O)[O-])c4)n3)cc2C(F)(F)F)CC1` has a remaining binding of 3.8% (BRAF V600E; binding; 10 µM).
The remaining binding of `O=C(c1ccc(Nc2nccc(-c3cc4ccccc4s3)n2)cc1)N1CCC(N2CCCC2)CC1` is reported as 38% (BRAF; binding, competition with immobilised ligand; 1 µM).
`N#Cc1ccccc1CSc1nnc2c(n1)[nH]c1ccccc12` has a remaining binding of 100% (BRAF V600E; binding, competition with immobilised ligand; 10 µM).
With `COc1ccc2cc(OCC3(C(=O)O)CN(C(=O)c4ccc(F)cc4)C3)ccc2c1` the remaining binding was 100% (BRAF V600E; cell-free assay, competition with immobilised ligand; 1 µM).
With `Cc1cnc(Nc2ccc(C(=O)N3CCC(N4CCCC4)CC3)cc2)nc1-c1cc2ccccc2s1` the remaining binding was 32% (BRAF V600E; binding, competition with immobilised ligand; 1 µM).
For `C[C@@H](c1ccc(-n2cnc3c(N)ncnc32)cc1)N1CCc2nn(C)c(Cc3ccccc3)c2C1=O`, the remaining binding was 76% (BRAF V600E; binding, competition with immobilised ligand; 0.1 µM).
`O=C(NCCCN1CCOCC1)c1ccc(Nc2nccc(-c3cc4ccccc4s3)n2)cc1` has a remaining binding of 67% (BRAF V600E; binding, competition with immobilised ligand; 1 µM).
With `O=C(Nc1c[nH]nc1C(=O)NC1CCNCC1)c1cc(F)cc(F)c1` the remaining binding was 100% (BRAF; binding, competition with immobilised ligand; 1 µM).
`COc1cnc(Nc2cccc(S(N)(=O)=O)c2)nc1N1CCN(c2ccccc2)C(=O)C1` has a remaining binding of 84% (BRAF V600E; binding, competition with immobilised ligand; 1 µM).
With `NS(=O)(=O)c1cc(NC(=O)C2(c3ccccc3Cl)CC2)ccc1Oc1cccc(Cl)c1` the remaining binding was 71% (BRAF; cell-free assay, competition with immobilised ligand; 1 µM).
The remaining binding of `F[C@@H]1CCN(c2nccc(-c3cnn4ncccc34)n2)C1` is reported as 100% (BRAF V600E; binding; 1 µM).
For `CNC(=O)[C@@H]1CC[C@@H](n2c(-c3ccc4cnccc4c3)nc3ccc(C(=O)NCc4cccc(C(N)=O)c4)cc32)C1`, the remaining binding was 100% (BRAF V600E; binding, competition with immobilised ligand; 1 µM).
`COc1ccnn2ncc(-c3ccnc(N(C)C)n3)c12` has a remaining binding of 48% (BRAF; binding; 1 µM).
The remaining binding of `O=C(c1ccc(Nc2ncc(Cl)c(-c3ccc(Cl)s3)n2)cc1)N1CCC(N2CCCC2)CC1` is reported as 65% (BRAF; binding, competition with immobilised ligand; 1 µM).
For `CCN1CCN(Cc2ccc(C(=O)Nc3ccc(C)c(Oc4ccc5c(c4)CC(=O)N5)c3)cc2C(F)(F)F)CC1`, the remaining binding was 28% (BRAF V600E; binding, competition with immobilised ligand; 1 µM).
`O=C(NCCCN1CCOCC1)c1ccc(Nc2ncc(Cl)c(-c3ccc(Cl)s3)n2)cc1` gave a remaining binding of 100% (BRAF; binding, competition with immobilised ligand; 1 µM).
For `C[C@@H]1CN(c2ccc3ncc(-c4ccc5[nH]nc(C6CC6)c5c4)n3n2)C[C@H](C)O1`, the remaining binding was 100% (BRAF; binding, competition with immobilised ligand; 0.5 µM).
`COc1cnc(Nc2cccc(S(N)(=O)=O)c2)nc1N1CCN(c2ccccc2)CC1` gave a remaining binding of 82% (BRAF V600E; binding, competition with immobilised ligand; 1 µM).
`c1cncc(-c2cccc(Nc3nccc(NC4CCCCC4)n3)c2)c1` has a remaining binding of 69% (BRAF; binding, competition with immobilised ligand; 10 µM).
`C[C@@H]1CCN(c2nccc(-c3cnn4ncccc34)n2)C1` has a remaining binding of 75% (BRAF; binding; 1 µM).
The remaining binding of `O=C(c1ccc(Nc2ncc(Cl)c(-c3cc4ccccc4s3)n2)cc1)N1CCC(N2CCCC2)CC1` is reported as 56% (BRAF V600E; binding, competition with immobilised ligand; 1 µM).
For `c1cnn2ncc(-c3ccnc(N4CCC45COC5)n3)c2c1`, the remaining binding was 63% (BRAF V600E; binding; 1 µM).
For `Cc1nccc(COC(=O)N2C[C@@H]3[C@@H](CNC(=O)c4ccc5[nH]nnc5c4)[C@@H]3C2)n1`, the remaining binding was 100% (BRAF V600E; cell-free assay, competition with immobilised ligand; 1 µM).
With `N[C@H]1CCN(c2nccc(-c3cnn4ncccc34)n2)C1` the remaining binding was 92% (BRAF V600E; binding; 1 µM).
The remaining binding of `Cc1c(NC(=O)c2cc(C(N)=O)nc3cc(F)ccc23)c(C(F)(F)F)nn1Cc1ccc(C#N)cc1` is reported as 90% (BRAF V600E; cell-free assay, competition with immobilised ligand; 1 µM).
`CN(c1nccc(-c2cnn3ncccc23)n1)C1CC1` gave a remaining binding of 100% (BRAF V600E; binding; 1 µM).
With `NS(=O)(=O)c1cc(NC(=O)Cc2ccccc2)ccc1Oc1cccc(Cl)c1` the remaining binding was 96% (BRAF; cell-free assay, competition with immobilised ligand; 1 µM).
The remaining binding of `O=C(NCC1CCOCC1)c1n[nH]cc1NC(=O)c1c(F)cccc1F` is reported as 100% (BRAF V600E; binding, competition with immobilised ligand; 1 µM).
`Cc1cc(NC(=O)c2cccc(S(F)(F)(F)(F)F)c2)cc(-n2ccn3nc(-c4cccnc4)cc23)c1` gave a remaining binding of 24.4% (BRAF V600E; cell-free assay, competition with immobilised ligand; 1 µM).
The remaining binding of `C=CC(=O)N1CCC(C(=O)NCC(=O)N2CCN(c3nc(-c4cnc(N)nc4C(F)F)nc(N4CCOCC4)n3)CC2)CC1` is reported as 92% (BRAF; binding, competition with immobilised ligand; 1 µM).
`Cc1nc(Cc2cccc(C(F)(F)F)c2)sc1-c1ccc(C(N)=O)nc1` has a remaining binding of 100% (BRAF V600E; cell-free assay, competition with immobilised ligand; 1 µM).
`CN(CCCC(F)(F)F)c1nccc(-c2cnn3ncccc23)n1` has a remaining binding of 100% (BRAF V600E; binding; 1 µM).
